Laboratory results reported in ChEMBL document CHEMBL5303300, “EUbOPEN Chemogenomics Library - Multiplex” (2023).
Values joined by “and” are separate entries in the source; they are usually repeats but may differ in a detail not shown here. Equal entries are not always repeated.

Key:
HEK-293T = assay: Multiplex assay against HEK293T; assay type: toxicity, cell-based; conditions: human, number of replicates 2
Summary of the method: (§1)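 Hoechst33342, BioTracker Green Microtubule Cytoskeleton Dye, MitoTracker Red and Annexin V Alexa Fluor 680 were added to live cells at seeding, and imaging on a CQ1 microscope at 37°C and 5% CO2 followed compound addition. Gating by CellPathfinder machine learning separated cells into Hoechst high-intensity objects or normal cells, then normal cells into healthy, pyknosed or fragmented nuclei, then pyknosed cells into mitotic or apoptotic. Per cents of healthy-nucleus cells are reported for the tubulin, mitochondrial-mass and membrane-permeability phenotypes.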

U2OS = assay: Multiplex assay against U2OS; assay type: toxicity, cell-based; conditions: human, number of replicates 2; summary of the method: as §1
[1] = 12 h, 1 µM, compound concentration 1 uM
[2] = 12 h, 10 µM, compound concentration 10 uM
[3] = 24 h, 1 µM, compound concentration 1 uM
[4] = 24 h, 10 µM, compound concentration 10 uM
[5] = 48 h, 1 µM, compound concentration 1 uM
[6] = 48 h, 10 µM, compound concentration 10 uM

Q: With `CC(=O)N(CCN(C)C)c1ccc(N/C(=C2\C(=O)Nc3cc(Cl)ccc32)c2ccccc2)cn1` as the molecule, how does the “Population Apoptotic (%)” value (HEK-293T; [1]) read?
A: The value was 32% and 41%.

Q: And the “Population Fragmented Nuclei (%)” value (HEK-293T; [1])?
A: The value was 2%.

Q: And the “Population Healthy Nuclei (%)” value (HEK-293T; [1])?
A: Its value is 84% and 85%.

Q: What about the “Population Hoechst High Intensity Objects (%)” value (HEK-293T; [1]) of the same molecule?
A: Its value is 5%.

Q: What about the “Population Membrane Permeable-Phenotype (%)” value (HEK-293T; [1]) of the same molecule?
A: The value was 2% and 3%.

Q: And the “Population Mitochondria Different-Phenotype (%)” value (HEK-293T; [1])?
A: The value was 23% and 26%.

Q: And the “Population Mitotic Cells (%)” value (HEK-293T; [1])?
A: Its value is 67% and 58%.

Q: And the “Population Normal (%)” value (HEK-293T; [1])?
A: The value was 94%.

Q: What about the “Population Pyknosed Nuclei (%)” value (HEK-293T; [1]) of the same molecule?
A: Its value is 12%.

Q: What about the “Population Tubulin-Different-Phenotype (%)” value (HEK-293T; [1]) of the same molecule?
A: The value was 65% and 70%.

Q: What about the “Total Cell Count” value (HEK-293T; [1]) of the same molecule?
A: The value was 666 and 654.

Q: And the “Population Apoptotic (%)” value (HEK-293T; [2])?
A: The value was 64% and 79%.

Q: And the “Population Fragmented Nuclei (%)” value (HEK-293T; [2])?
A: Its value is 3% and 4%.

Q: What about the “Population Healthy Nuclei (%)” value (HEK-293T; [2]) of the same molecule?
A: The value was 77% and 71%.

Q: And the “Population Hoechst High Intensity Objects (%)” value (HEK-293T; [2])?
A: Its value is 14% and 17%.

Q: And the “Population Membrane Permeable-Phenotype (%)” value (HEK-293T; [2])?
A: The value was 1% and 3%.

Q: And the “Population Mitochondria Different-Phenotype (%)” value (HEK-293T; [2])?
A: Its value is 93% and 91%.

Q: What about the “Population Mitotic Cells (%)” value (HEK-293T; [2]) of the same molecule?
A: The value was 35% and 20%.

Q: And the “Population Normal (%)” value (HEK-293T; [2])?
A: The value was 85% and 82%.

Q: And the “Population Pyknosed Nuclei (%)” value (HEK-293T; [2])?
A: The value was 19% and 24%.

Q: What about the “Population Tubulin-Different-Phenotype (%)” value (HEK-293T; [2]) of the same molecule?
A: Its value is 90% and 92%.

Q: And the “Total Cell Count” value (HEK-293T; [2])?
A: The value was 227 and 197.

Q: What about the “Population Apoptotic (%)” value (HEK-293T; [3]) of the same molecule?
A: The value was 28%.

Q: And the “Population Fragmented Nuclei (%)” value (HEK-293T; [3])?
A: The value was 1% and 4%.

Q: What about the “Population Healthy Nuclei (%)” value (HEK-293T; [3]) of the same molecule?
A: Its value is 89% and 87%.

Q: And the “Population Hoechst High Intensity Objects (%)” value (HEK-293T; [3])?
A: Its value is 6% and 7%.

Q: What about the “Population Membrane Permeable-Phenotype (%)” value (HEK-293T; [3]) of the same molecule?
A: Its value is 1% and 3%.

Q: What about the “Population Mitochondria Different-Phenotype (%)” value (HEK-293T; [3]) of the same molecule?
A: Its value is 12% and 10%.

Q: What about the “Population Mitotic Cells (%)” value (HEK-293T; [3]) of the same molecule?
A: The value was 71%.

Q: What about the “Population Normal (%)” value (HEK-293T; [3]) of the same molecule?
A: Its value is 93% and 92%.

Q: What about the “Population Pyknosed Nuclei (%)” value (HEK-293T; [3]) of the same molecule?
A: The value was 9% and 8%.

Q: And the “Population Tubulin-Different-Phenotype (%)” value (HEK-293T; [3])?
A: The value was 51% and 49%.

Q: What about the “Total Cell Count” value (HEK-293T; [3]) of the same molecule?
A: The value was 869 and 891.

Q: And the “Population Apoptotic (%)” value (HEK-293T; [4])?
A: Its value is 87% and 94%.

Q: And the “Population Fragmented Nuclei (%)” value (HEK-293T; [4])?
A: Its value is 6% and 4%.

Q: What about the “Population Healthy Nuclei (%)” value (HEK-293T; [4]) of the same molecule?
A: Its value is 80% and 83%.

Q: And the “Population Hoechst High Intensity Objects (%)” value (HEK-293T; [4])?
A: Its value is 20% and 23%.

Q: What about the “Population Membrane Permeable-Phenotype (%)” value (HEK-293T; [4]) of the same molecule?
A: The value was 0% and 2%.

Q: What about the “Population Mitochondria Different-Phenotype (%)” value (HEK-293T; [4]) of the same molecule?
A: Its value is 95% and 92%.

Q: And the “Population Mitotic Cells (%)” value (HEK-293T; [4])?
A: Its value is 12% and 5%.

Q: And the “Population Normal (%)” value (HEK-293T; [4])?
A: The value was 79% and 76%.

Q: And the “Population Pyknosed Nuclei (%)” value (HEK-293T; [4])?
A: The value was 13% and 12%.

Q: And the “Population Tubulin-Different-Phenotype (%)” value (HEK-293T; [4])?
A: Its value is 93% and 92%.

Q: What about the “Total Cell Count” value (HEK-293T; [4]) of the same molecule?
A: Its value is 229 and 181.

Q: What about the “Population Apoptotic (%)” value (HEK-293T; [5]) of the same molecule?
A: Its value is 12% and 13%.

Q: And the “Population Fragmented Nuclei (%)” value (HEK-293T; [5])?
A: Its value is 11% and 6%.

Q: What about the “Population Healthy Nuclei (%)” value (HEK-293T; [5]) of the same molecule?
A: Its value is 83% and 88%.

Q: What about the “Population Hoechst High Intensity Objects (%)” value (HEK-293T; [5]) of the same molecule?
A: The value was 7% and 9%.

Q: What about the “Population Membrane Permeable-Phenotype (%)” value (HEK-293T; [5]) of the same molecule?
A: The value was 3%.

Q: What about the “Population Mitochondria Different-Phenotype (%)” value (HEK-293T; [5]) of the same molecule?
A: The value was 1% and 3%.

Q: And the “Population Mitotic Cells (%)” value (HEK-293T; [5])?
A: Its value is 87% and 86%.

Q: What about the “Population Normal (%)” value (HEK-293T; [5]) of the same molecule?
A: The value was 93% and 90%.

Q: What about the “Population Pyknosed Nuclei (%)” value (HEK-293T; [5]) of the same molecule?
A: The value was 4% and 5%.

Q: What about the “Population Tubulin-Different-Phenotype (%)” value (HEK-293T; [5]) of the same molecule?
A: Its value is 25% and 29%.

Q: What about the “Total Cell Count” value (HEK-293T; [5]) of the same molecule?
A: Its value is 1828 and 1568.

Q: And the “Population Apoptotic (%)” value (HEK-293T; [6])?
A: The value was 86% and 90%.

Q: What about the “Population Fragmented Nuclei (%)” value (HEK-293T; [6]) of the same molecule?
A: Its value is 9% and 5%.

Q: And the “Population Healthy Nuclei (%)” value (HEK-293T; [6])?
A: The value was 81% and 83%.

Q: What about the “Population Hoechst High Intensity Objects (%)” value (HEK-293T; [6]) of the same molecule?
A: Its value is 20% and 19%.

Q: What about the “Population Membrane Permeable-Phenotype (%)” value (HEK-293T; [6]) of the same molecule?
A: The value was 0% and 3%.

Q: And the “Population Mitochondria Different-Phenotype (%)” value (HEK-293T; [6])?
A: Its value is 77% and 80%.

Q: What about the “Population Mitotic Cells (%)” value (HEK-293T; [6]) of the same molecule?
A: The value was 13% and 10%.

Q: What about the “Population Normal (%)” value (HEK-293T; [6]) of the same molecule?
A: Its value is 79% and 80%.

Q: And the “Population Pyknosed Nuclei (%)” value (HEK-293T; [6])?
A: Its value is 8% and 10%.

Q: What about the “Population Tubulin-Different-Phenotype (%)” value (HEK-293T; [6]) of the same molecule?
A: The value was 93%.

Q: What about the “Total Cell Count” value (HEK-293T; [6]) of the same molecule?
A: Its value is 324 and 235.

Q: And the “Population Apoptotic (%)” value (U2OS; [1])?
A: Its value is 72% and 71%.

Q: And the “Population Healthy Nuclei (%)” value (U2OS; [1])?
A: Its value is 84% and 68%.

Q: And the “Population Hoechst High Intensity Objects (%)” value (U2OS; [1])?
A: The value was 0% and 1%.

Q: What about the “Population Membrane Permeable-Phenotype (%)” value (U2OS; [1]) of the same molecule?
A: Its value is 1% and 10%.

Q: And the “Population Mitochondria Different-Phenotype (%)” value (U2OS; [1])?
A: Its value is 0% and 2%.

Q: And the “Population Mitotic Cells (%)” value (U2OS; [1])?
A: Its value is 27% and 28%.

Q: What about the “Population Normal (%)” value (U2OS; [1]) of the same molecule?
A: Its value is 100% and 98%.

Q: What about the “Population Pyknosed Nuclei (%)” value (U2OS; [1]) of the same molecule?
A: Its value is 11% and 12%.

Q: And the “Population Tubulin-Different-Phenotype (%)” value (U2OS; [1])?
A: The value was 52% and 23%.

Q: And the “Population Apoptotic (%)” value (U2OS; [2])?
A: The value was 64% and 80%.

Q: And the “Population Fragmented Nuclei (%)” value (U2OS; [2])?
A: The value was 11% and 8%.

Q: What about the “Population Healthy Nuclei (%)” value (U2OS; [2]) of the same molecule?
A: The value was 54% and 60%.

Q: What about the “Population Hoechst High Intensity Objects (%)” value (U2OS; [2]) of the same molecule?
A: Its value is 0% and 1%.

Q: What about the “Population Membrane Permeable-Phenotype (%)” value (U2OS; [2]) of the same molecule?
A: The value was 13% and 19%.

Q: What about the “Population Mitochondria Different-Phenotype (%)” value (U2OS; [2]) of the same molecule?
A: Its value is 86% and 59%.

Q: And the “Population Mitotic Cells (%)” value (U2OS; [2])?
A: The value was 35% and 19%.

Q: And the “Population Normal (%)” value (U2OS; [2])?
A: Its value is 100% and 98%.

Q: What about the “Population Pyknosed Nuclei (%)” value (U2OS; [2]) of the same molecule?
A: The value was 33% and 30%.

Q: And the “Population Tubulin-Different-Phenotype (%)” value (U2OS; [2])?
A: Its value is 86% and 71%.

Q: And the “Population Apoptotic (%)” value (U2OS; [3])?
A: The value was 72% and 40%.

Q: And the “Population Fragmented Nuclei (%)” value (U2OS; [3])?
A: Its value is 3% and 11%.

Q: What about the “Population Healthy Nuclei (%)” value (U2OS; [3]) of the same molecule?
A: Its value is 85% and 79%.

Q: And the “Population Hoechst High Intensity Objects (%)” value (U2OS; [3])?
A: Its value is 0% and 1%.

Q: What about the “Population Membrane Permeable-Phenotype (%)” value (U2OS; [3]) of the same molecule?
A: The value was 2% and 4%.

Q: And the “Population Mitochondria Different-Phenotype (%)” value (U2OS; [3])?
A: The value was 0%.

Q: And the “Population Mitotic Cells (%)” value (U2OS; [3])?
A: Its value is 27% and 60%.

Q: And the “Population Normal (%)” value (U2OS; [3])?
A: Its value is 100% and 98%.

Q: What about the “Population Pyknosed Nuclei (%)” value (U2OS; [3]) of the same molecule?
A: The value was 10% and 9%.

Q: What about the “Population Tubulin-Different-Phenotype (%)” value (U2OS; [3]) of the same molecule?
A: The value was 59% and 33%.
